Results taken from paper PMC4629469 (Bioorganic & medicinal chemistry letters, 2015).

Experiments:
[1] = target: T1, M5 recombinant human mAChRs (Homo sapiens, UniProt P08912); test: [3H]NMS binding to CHO cell membranes expressing M5 mAChR; settings: vs compound 1
T1 sequence (P08912 1-532): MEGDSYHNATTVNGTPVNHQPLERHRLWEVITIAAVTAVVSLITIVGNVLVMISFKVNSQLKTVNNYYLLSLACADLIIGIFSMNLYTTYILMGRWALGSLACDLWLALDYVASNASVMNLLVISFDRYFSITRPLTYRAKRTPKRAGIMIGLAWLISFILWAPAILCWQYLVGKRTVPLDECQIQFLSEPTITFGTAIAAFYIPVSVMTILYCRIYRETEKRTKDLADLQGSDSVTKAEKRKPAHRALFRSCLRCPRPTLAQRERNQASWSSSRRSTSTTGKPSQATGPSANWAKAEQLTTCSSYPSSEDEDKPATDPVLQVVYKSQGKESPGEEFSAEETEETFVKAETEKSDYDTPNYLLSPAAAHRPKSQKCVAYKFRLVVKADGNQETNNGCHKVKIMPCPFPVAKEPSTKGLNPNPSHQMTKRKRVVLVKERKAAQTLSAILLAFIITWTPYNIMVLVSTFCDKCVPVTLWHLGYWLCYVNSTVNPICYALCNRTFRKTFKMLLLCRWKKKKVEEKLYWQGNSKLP

[2] = target: M3 recombinant human mAChRs (Homo sapiens, UniProt P20309); test: [3H]NMS binding to CHO cell membranes expressing M3 mAChR; settings: vs compound 1
[3] = tested on: M1, M3, and M5 human mAChRs; test: [3H]NMS binding, comparison over all three mAChR subtypes
Method in brief: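 Membranes from CHO cells stably expressing recombinant human M1, M3 or M5 mAChR. Inhibition of [3H]N-methylscopolamine binding by the test compound gives IC50, which is converted to Ki by the Cheng–Prusoff equation. Ki is the mean ± SEM of three independent experiments, each run in duplicate. Subtype comparisons use these Ki values at each receptor.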

[4] = target: T2, M1 recombinant human mAChRs (Homo sapiens, UniProt P11229); test: [3H]NMS binding to CHO cell membranes expressing M1 mAChR; settings: vs compound 1
T2 sequence (P11229 1-460): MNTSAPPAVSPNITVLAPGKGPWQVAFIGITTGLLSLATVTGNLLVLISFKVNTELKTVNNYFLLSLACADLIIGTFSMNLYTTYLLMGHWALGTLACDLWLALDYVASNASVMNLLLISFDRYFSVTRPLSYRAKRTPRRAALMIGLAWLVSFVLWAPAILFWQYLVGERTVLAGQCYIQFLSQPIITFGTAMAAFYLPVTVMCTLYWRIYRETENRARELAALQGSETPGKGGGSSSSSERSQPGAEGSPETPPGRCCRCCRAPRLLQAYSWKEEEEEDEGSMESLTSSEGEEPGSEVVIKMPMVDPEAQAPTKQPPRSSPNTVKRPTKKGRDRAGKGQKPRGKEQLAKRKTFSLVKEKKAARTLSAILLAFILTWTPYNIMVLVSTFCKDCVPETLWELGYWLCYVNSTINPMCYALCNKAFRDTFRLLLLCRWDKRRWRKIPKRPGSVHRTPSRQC

M3 recombinant human mAChRs, sequence (P20309 whole entry): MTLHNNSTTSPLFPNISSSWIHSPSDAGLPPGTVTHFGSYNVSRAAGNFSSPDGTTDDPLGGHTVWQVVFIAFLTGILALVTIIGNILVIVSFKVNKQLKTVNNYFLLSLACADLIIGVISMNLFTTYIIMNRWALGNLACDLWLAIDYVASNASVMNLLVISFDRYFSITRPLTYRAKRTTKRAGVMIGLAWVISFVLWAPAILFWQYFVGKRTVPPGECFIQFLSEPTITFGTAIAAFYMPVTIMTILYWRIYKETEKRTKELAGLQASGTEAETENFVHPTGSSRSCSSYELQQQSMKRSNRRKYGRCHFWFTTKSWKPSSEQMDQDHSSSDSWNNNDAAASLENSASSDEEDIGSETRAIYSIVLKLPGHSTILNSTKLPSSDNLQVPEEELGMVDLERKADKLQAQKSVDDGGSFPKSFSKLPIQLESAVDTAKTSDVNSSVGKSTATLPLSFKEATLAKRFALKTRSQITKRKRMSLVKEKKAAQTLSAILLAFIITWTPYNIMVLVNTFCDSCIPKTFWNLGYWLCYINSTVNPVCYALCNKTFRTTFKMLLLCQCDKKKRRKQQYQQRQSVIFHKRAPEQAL

COc1ccc(CCOC(=O)C2(c3ccccc3)CCN(C)CC2)cc1OC [Compound 4a]
decrease of affinity at M5 compared with compound 1 [1]: 30% | fold higher affinity at M3 compared with compound 1 [2]: 19 fold | subtype selectivity ([3]; M5 over M1 and M3): not subtype selective | fold higher affinity at M1 compared with compound 1 [4]: 2 fold

COc1ccc(CCC(=O)OCC2(c3ccccc3)CCN(C)CC2)cc1OC [Compound 6a]
fold increase in affinity of the reverse ester ([3]; 6a vs 4a, all three mAChRs): 1 to 3 fold
